Screens deposited in PubChem by several laboratories.
NF-kB neuron act: activators of NF-kB expression in neurons, primary screen, cell-based, HTS; human neuronal cells, NF-kB reporter expression; hits give high values; fold change at 12.5 µM; 1.6% of 190,000 active; AID 1239, 2008; in the data active = fold change above about 3.3
FLuc inhib CS: firefly luciferase enzyme inhibitors, primary screen, artefact control for luciferase-based inhibitor screens, biochemical, luminescence, ATPLite; Luciferin 4-monooxygenase (Photinus pyralis), P08659; 10 min; 1.5% of 200,000 active; inhibition, % at 10 µM;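 active = inhibition above about 50% when tested at 10 µM, limit read from the data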
Target sequence (P08659 whole entry, looked up): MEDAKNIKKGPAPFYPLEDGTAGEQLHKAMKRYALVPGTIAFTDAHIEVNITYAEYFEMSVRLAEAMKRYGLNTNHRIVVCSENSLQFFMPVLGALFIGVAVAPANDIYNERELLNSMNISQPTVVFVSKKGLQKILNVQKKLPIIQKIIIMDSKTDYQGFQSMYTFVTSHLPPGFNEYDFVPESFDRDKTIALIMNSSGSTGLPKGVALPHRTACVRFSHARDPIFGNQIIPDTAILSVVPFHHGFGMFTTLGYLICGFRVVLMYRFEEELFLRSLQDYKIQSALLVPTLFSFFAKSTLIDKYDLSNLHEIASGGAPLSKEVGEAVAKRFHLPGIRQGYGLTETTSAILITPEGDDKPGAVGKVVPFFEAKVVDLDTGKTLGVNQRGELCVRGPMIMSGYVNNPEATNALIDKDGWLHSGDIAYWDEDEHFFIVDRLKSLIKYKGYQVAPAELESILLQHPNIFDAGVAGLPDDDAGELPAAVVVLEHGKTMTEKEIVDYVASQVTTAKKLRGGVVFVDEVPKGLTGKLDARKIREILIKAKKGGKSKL
FLuc stim CS: FLuc activators, initial screening, artefact control for FLuc-dependent activation tests, biochemical, ATPlite luminescence | ATPlite luciferase biochemical, 10 min; 0 = ATP-free wells, 1 = DMSO control | 200,000 tested, under 10 active | Luciferin 4-monooxygenase (Photinus pyralis), P08659 | activation factor at 10 µM;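 active = luciferase activation factor, scaled between plate controls, of at least 2 with compound at 10 µM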
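System: luciferase plus luciferin reagent, cell-free; medium: PBS as buffer for the ATP substrate; dosing: test compounds dosed from 2 mM stocks in 100% DMSO; timing: 10 min post-reagent at room temperature; measured by: luminescence measurement of luciferase light output; evaluation: luciferase activation, seen as luminescence increase over controls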
PPC-1+TRAIL kill: compounds killing PPC-1 cancer cells with TRAIL present, primary screen, TRAIL potentiator project, ATPLite luminescence, uHTS | AID 1443, 2008 | PPC-1 cells + TRAIL, ATPLite viability luminescence | cell killing (% activity), % at 4 µM or 5 µM | 0.41% of 220,000 active;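 active = cell killing above 50% in the first pass at 4 µM, then a duplicate retest at 5 µM averaging 50% or more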;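 also: plate controls were cells with TRAIL plus DMSO for no effect and medium-only wells lacking cells for full effect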
C8 TRAIL sens: viability loss with TRAIL in NB7+C8 cells, primary screen, TRAIL sensitizer project, cell-based, ATPlite luminescence; inhibition (viability loss, TRAIL sensitization), % at 10 µM; 1% of 360,000 active; AID 624354, 2012;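 active = compounds causing at least 50% loss of cell viability in the single-dose screen, relative to plate controls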
APP 5'UTR act: activators of APP 5'UTR luciferase reporter, primary screen, SH-SY5Y cells; SH-SY5Y APP 5'UTR luciferase reporter, luminescence; zero percent = DMSO vehicle wells; activation, % at 2 µM; 1% of 190,000 active; AID 1276, 2008;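 active = activation above a set limit, based on mean plus 3 SD of controls, cut at about 140% in these data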
An asterisk follows results filed as active; / = no result given. Rows were chosen to be rich in hits. Some 2.2% of all compounds tested hit in one or more screens of this group.

SMILES	NF-kB neuron act	FLuc inhib CS	FLuc stim CS	PPC-1+TRAIL kill	C8 TRAIL sens	APP 5'UTR act
CCOc1ccc(N/C(C)=C/C(=O)c2ccc3c(c2)OCCO3)cc1	/	/	/	5.9	1.7	/
Cc1ccc(OCC(=O)Nc2ccccc2[N+](=O)[O-])c(Br)c1	5.7*	26.7	0.7	13.9	13.9	154.2*
CCCCSCCCNC(=O)c1cn(C)c2ccc(S(=O)(=O)N3CCCC3)cc2c1=O	/	/	/	/	8.7	/
Cc1ccccc1C(=O)O/N=C(\N)c1cccc([N+](=O)[O-])c1	3.21	90.7*	0.1	35.7	73.6*	88.6
CCCCC1(CO)C(=O)N(c2ccccc2)N(c2ccccc2)C1=O	/	/	/	-14.4	-5.8	/
CCOc1ccccc1-c1cc(C(=O)N/N=C/c2ccc3c(c2)OCO3)c2ccccc2n1	2.7	-3.6	1	6.6	9.7	-1.1
O=C1c2ccccc2C(Nc2cccnc2)N1Cc1ccc2c(c1)OCO2 (stereo not given)	1.39	-9.8	1.1	64.7*	1.2	-21.0
O=C(N/N=C/c1ccc(Br)o1)c1ccc2c(c1)OCCO2	2.99	73.6*	0.3	23.3	40.0	46.3
Cn1nc(-c2ccccc2)cc1NC(=O)[C@@H]1O[C@H](CO)[C@H](O)[C@H](O)[C@H]1O	/	/	/	/	-13.3	/
CC1(Cc2ccc(Cl)cc2)C(=O)Nc2ccc(S(=O)(=O)NC3CCCCC3)cc21 (stereo not given)	/	/	/	/	7.4	/
CCCCNC(=O)c1cn(C)c2ccc(S(=O)(=O)N3CC(C)CC(C)C3)cc2c1=O (stereo not given)	/	/	/	/	56.5*	/
c1ccc(CSc2ccc(-c3ccccn3)nn2)cc1	6.53*	57.8*	0.4	16.5	41.8	138.6*
COc1ccc(/C=N/c2nc3ccccc3n2C)cc1OC	1.16	69.7*	0.3	18.3	3.6	9.9
O=[N+]([O-])c1nccn1C1C=CC(O)C(CO)O1 (stereo not given)	/	/	/	/	10.0	/
Cc1nc(-c2ccc(C(=O)Nc3cccc(F)c3)cc2)cs1	/	/	/	/	77.3*	/
O=C(CCCc1ccccc1)Nc1ccc2c(c1)OCCO2	8.01*	34.7	0.7	-3.7	4.0	202.9*
CCCOc1cccc(-c2cc(C(=O)NNC(=S)NCC)c3ccccc3n2)c1	1.39	47.9	0.5	37.5	39.0	-53.1
COCCn1c(C)cc(C(=O)COC(=O)c2ccc(Br)o2)c1C	1.06	80.0*	0.2	5.9	0.6	268.0*
CC(O)(c1cccnc1)c1nc(-c2cccc(C(F)(F)F)c2)cs1 (stereo not given)	/	/	/	/	-0.3	/
COc1ccc2oc(=N)c(C(=O)Nc3ccccc3)cc2c1	5.24*	64.3*	0.4	17.1	21.0	133.0
O=C(Nc1ccc2c(c1)OCCO2)c1cccc(Cl)c1	/	/	/	/	37.7	/
C(=N\N=C\c1ccccn1)/c1ccccn1	/	/	/	/	14.8	/
Cc1nnc(NC(=O)c2nc(S(=O)(=O)Cc3ccccc3)ncc2Cl)s1	/	/	/	/	82.9*	/
CCCCN(CC)CCCNC(=O)C1c2ccccc2C(=O)N(C)C1c1cn(C)c2ccccc12 (stereo not given)	1.09	-3.4	1	-8.4	61.4*	-1.9
O=C(Nc1ccc(-c2cn3ccccc3n2)cc1)c1cccs1	2.25	73.1*	0.3	45.9	51.9*	136.3*
SMILES	NF-kB neuron act	FLuc inhib CS	FLuc stim CS	PPC-1+TRAIL kill	C8 TRAIL sens	APP 5'UTR act
Cc1ccc(Nc2nc(=O)c3cccnc3s2)cc1	4.32*	17.1	0.8	39.8	22.4	67.7
Cc1cc(NC(=O)C(C)C)ncc1NC(=O)c1cccc(F)c1	1.13	-3.2	1	14.2	35.0	3.0
CCC(C)C(=O)N1CCc2cc(-c3csc(N)n3)ccc21 (stereo not given)	2.04	67.2*	0.3	9.7	26.6	86.3
CC(=O)C1=CCC(c2ccccc2Cl)N(S(=O)(=O)c2ccc(C)cc2)C1 (stereo not given)	/	/	/	/	22.8	/
Cc1ccc2c(c1)c1ccc3c(c1n2C)C(=O)C=CC3=O	/	/	/	20.3	58.5*	/
Cc1cc(O)c(/C=N/Nc2ccc(F)cc2)c(=O)o1	0.98	68.0*	0.3	8.0	-3.4	10.0
O=C(N/N=C/c1ccc(F)cc1)c1cc(-c2ccco2)nc2ccccc12	1.41	47.7	0.5	6.2	50.4*	0.8
